Laboratory results: PMC8966662 (RSC Advances, 2022)
Where two headings read alike, the source gives them in different places.

Columns and labels:
[1] = ref 13 (Grande et al.); cited from earlier work
[2] = in vitro bioavailability, dialysis tubing procedure; format: in vitro ADME; settings: sum of pepsin (stage 1) and pancreatin (stage 2) bioavailability
Outline: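 Test compound at 1.0 × 10³ μM in DMSO, with porcine pepsin and 2.0 w/v% sodium cholate, sealed in a dialysis bag in 8.5 × 10⁻¹ N HCl, shaking at 37 ± 0.5 °C for 2 h. Porcine pancreatin in NaHCO3, amylase and esterase then added; bag in pH 7.0 phosphate buffer, 37 °C, 4 h. Outer liquid sampled after each stage and quantified by UV-Vis against pH 1.0/7.0 calibration curves as % unchanged compound recovered; triplicate.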

strain TA 98 = settings: cited from earlier work
[3] = 2,2-diphenyl-1-picrylhydrazyl; format: biochemical; settings: result in words
Outline: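 DPPH· freshly prepared at 50 μM in methanol; test compound stocks in DMSO. Sample mixed with DPPH· solution, kept 30 min in the dark, absorbance read at 517 nm by UV-Vis. %RSA calculated against DMSO vehicle control across a series of sample concentrations. IC50 taken from %RSA plots.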

Row | total in vitro bioavailability [2] [%] | SMILES | also measured
1 | – | O=c1c(O)c(-c2ccc(O)c(O)c2)oc2cc(O)cc(O)c12 [Compound 1S0, quercetin] | total in vitro bioavailability [1]: 10.7 ± 1.3%
2 | 20.70 ± 0.29 | NC(=O)COc1cc(OCC(N)=O)c2c(=O)c(OCC(N)=O)c(-c3ccc(OCC(N)=O)c(OCC(N)=O)c3)oc2c1 [Compound 1S3, 2,2′,2′′-((2-(3,4-bis(2-amino-2-oxoethoxy)phenyl)-4-oxo-4H-chromene-3,5,7-triyl)tris(oxy))triacetamide] | toxicity in mutagenicity study (strain TA 98): nontoxic
3 | 16.59 | O=c1cc(-c2ccc(O)cc2)oc2cc(O)cc(O)c12 [Compound 2S0, apigenin, reference compound] | DPPH free radical scavenging activity (%RSA) [3]: very low
4 | 22.20 ± 0.82 | NC(=O)COc1ccc(-c2cc(=O)c3c(OCC(N)=O)cc(OCC(N)=O)cc3o2)cc1 [Compound 2S3, 2,2′-((2-(4-(2-amino-2-oxoethoxy)phenyl)-4-oxo-4H-chromene-5,7-diyl)bis(oxy))diacetamide] | DPPH free radical scavenging activity (%RSA) [3]: very low; toxicity in mutagenicity study (strain TA 98): nontoxic; mutagenic activity (strain TA 98; strain TA 98): did not show any mutagenic activity
5 | 16.19 | O=c1c(O)c(-c2ccc(O)c(O)c2)oc2cc(O)ccc12 [Compound 3S0, Fisetin, reference compound] | –
6 | 34.81 ± 0.85 | NC(=O)COc1ccc2c(=O)c(OCC(N)=O)c(-c3ccc(OCC(N)=O)c(OCC(N)=O)c3)oc2c1 [Compound 3S3, 2,2′-((4-(3,7-bis(2-amino-2-oxoethoxy)-4-oxo-4H-chromen-2-yl)-1,2-phenylene)bis(oxy))diacetamide] | –
7 | 15.40 | O=c1c(O)c(-c2ccc(O)cc2)oc2cc(O)cc(O)c12 [Compound 4S0, kaempferol, reference compound] | –
8 | 21.34 ± 0.50 | NC(=O)COc1ccc(-c2oc3cc(OCC(N)=O)cc(OCC(N)=O)c3c(=O)c2OCC(N)=O)cc1 [Compound 4S3, 2,2′,2′′-((2-(4-(2-amino-2-oxoethoxy)phenyl)-4-oxo-4H-chromene-3,5,7-triyl)tris(oxy))triacetamide] | –
9 | 19.29 | O=c1cc(-c2ccc(O)c(O)c2)oc2cc(O)cc(O)c12 [Compound 5S0, luteolin, reference compound] | –
10 | 34.87 ± 0.87 | NC(=O)COc1cc(OCC(N)=O)c2c(=O)cc(-c3ccc(OCC(N)=O)c(OCC(N)=O)c3)oc2c1 [Compound 5S3, 2,2′-((4-(5,7-bis(2-amino-2-oxoethoxy)-4-oxo-4H-chromen-2-yl)-1,2-phenylene)bis(oxy))diacetamide] | –
